From ChEMBL document CHEMBL1126865, “Structure-activity relationship within a series of pyrazolidinone antibacterial agents. 2. Effect of side-chain modification on in vitro activity and pharmacokinetic parameters” (J Med Chem, 1993)
Values after ≈ are worked out from the molar mass of the structure shown.

Assays:
[1] = (§1) Plasma half-life in monkey after intravenous administration; format: ADME, organism-based; conditions: simiiformes
In short: (§2)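 Male rhesus monkeys (n = 3) dosed iv at 30 mg/kg in 0.9% saline; plasma sampled from cephalic vein over 3 h. Drug levels by agar well diffusion bioassay (E. coli ATCC4157 or Proteus providentia XC24) against standard curves in spiked plasma. Samples stored at -70 °C. Half-life = 0.693/β, β the terminal slope of plasma vs time curve.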

[2] = (§3) Plasma half-life in rats after intravenous administration; format: ADME, organism-based; conditions: rat
In short: (§4)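 Male Sprague-Dawley rats were given 20 mg/kg IV in 0.9% saline through an indwelling jugular cannula, which was also used for serial blood sampling. Plasma and cumulative urine (citrate pH 6.5, metabolism cages) were collected over 6 h and stored at -70 °C. Levels were measured by agar well diffusion bioassay against standard curves in plasma or citrate. Half-life = 0.693/β; recovery as % of dose.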

[3] = Plasma half-life in human after intravenous administration; format: ADME, organism-based
[4] = Maximum concentration in male rats after iv administration of 20 mg/kg; format: ADME, organism-based; parameters: dose 20 mg/kg, route intravenous; conditions: rat, in vivo; in short: as §4
[5] = Urinary recovery expressed as percentage dose in male rats after iv administration of 20 mg/kg; format: ADME, organism-based; parameters: dose 20 mg/kg, route intravenous; conditions: rat, urine; in short: as §4
Klebsiella aerogenes = test: In vitro antibacterial activity against Enterobacter aerogenes C32; format: functional
Escherichia coli [6] = test: In vitro antibacterial activity against Escherichia coli EC14; format: functional
Haemophilus influenzae = test: In vitro antibacterial activity against Haemophilus influenza C.L; format: functional
Klebsiella pneumoniae = test: In vitro antibacterial activity against Klebsiella X26; format: functional
Pseudomonas aeruginosa = test: In vitro antibacterial activity against Pseudomonas PS72; format: functional
[7] = test system: Staphylococcus epidermidis; test: In vitro antibacterial activity against Staphylococcus epidermidis 222; format: functional
Staphylococcus aureus = test: In vitro antibacterial activity against Staphylococcus aureus X1.1; format: functional
Streptococcus pneumoniae = test: In vitro antibacterial activity against Streptococcus pneumoniae PARK; format: functional
[8] = Half-life period in male rats after iv administration of 20 mg/kg; format: ADME, organism-based; parameters: dose 20 mg/kg, route intravenous; conditions: rat, in vivo; in short: as §4
[9] = Maximum concentration in male CD-1 mice after sc administration of 20 mg/kg; format: ADME, organism-based; parameters: dose 20 mg/kg, route subcutaneous; conditions: CD-1, mouse, in vivo
In short: (§5)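 Male CD-1 mice received 20 mg/kg in 0.9% saline, orally or subcutaneously. Cumulative urine over 0–4 h was collected from metabolism cages into 0.1 M sodium citrate, pH 6.5, and stored at -70 °C. Drug levels were measured by agar well diffusion bioassay (E. coli ATCC4157 or Proteus providentia XC24) against spiked standard curves. Half-life = 0.693/β (terminal slope); urinary recovery as % of dose.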

[10] = Half-life period in male CD-1 mice after sc administration of 20 mg/kg; format: ADME, organism-based; parameters: dose 20 mg/kg, route subcutaneous; conditions: CD-1, mouse, in vivo; in short: as §5
[11] = Urinary recovery in male CD-1 mice after po administration of 20 mg/kg; format: ADME, organism-based; parameters: dose 20 mg/kg, route oral; conditions: CD-1, mouse, urine; in short: as §5
[12] = Urinary recovery in male rats after iv administration of 20 mg/kg; format: ADME, organism-based; parameters: dose 20 mg/kg, route intravenous; conditions: rat, urine; in short: as §4
Escherichia coli [13] = test: Effective dose against Escherichia coli EC14 after po administration in mice; format: functional
Escherichia coli [14] = test: Effective dose against Escherichia coli EC14 after sc administration in mice; format: functional
Escherichia coli [15] = test: Minimum inhibitory concentration against Escherichia coli EC14 after po administration in mice; format: functional
Escherichia coli [16] = test: Minimum inhibitory concentration against Escherichia coli EC14 after sc administration in mice; format: functional
Streptococcus pyogenes [17] = test: Effective dose against Streptococcus pyogenes (C203) after po administration in mice; format: functional
Streptococcus pyogenes [18] = test: Effective dose against Streptococcus pyogenes (C203) after sc administration in mice; format: functional
Streptococcus pyogenes [19] = test: Minimum inhibitory concentration against Streptococcus pyogenes (C203) after po administration in mice; format: functional
Streptococcus pyogenes [20] = test: Minimum inhibitory concentration against Streptococcus pyogenes (C203) after sc administration in mice; format: functional
[21] = Plasma binding expressed as percentage in rats […]; format: ADME, organism-based; conditions: rat, iv, read-out: Plasma binding (converted)
In short: (§6)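 Binding was measured in vitro in pooled Sprague-Dawley rat plasma at a drug concentration of 20 μg/mL by ultrafiltration and reported as % bound.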

[22] = Plasma binding in male rats […] expressed as percentage of plasma binding; format: ADME, organism-based; conditions: rat, iv, read-out: Plasma binding (converted); in short: as §6
[23] = Urinary recovery expressed as percentage dose in male CD-1 mice after po administration of 20 mg/kg; format: ADME, organism-based; parameters: dose 20 mg/kg, route oral; conditions: CD-1, mouse, urine; in short: as §5
Monkey = test: as §1; format: functional, organism-based; conditions: Cercopithecidae; in short: as §2
Rattus norvegicus = test: as §3; format: functional, organism-based; in short: as §4

Row | Structure (SMILES) | half-life [2] [min] | MIC (Klebsiella aerogenes) [µg/mL] | MIC (Escherichia coli [6]) [µg/mL] | MIC (Haemophilus influenzae) [µg/mL] | MIC (Klebsiella pneumoniae) [µg/mL] | MIC (Pseudomonas aeruginosa) [µg/mL] | MIC [7] [µg/mL] | MIC (Staphylococcus aureus) [µg/mL] | MIC (Streptococcus pneumoniae) [µg/mL] | further results
1 | CC(C)(O/N=C(\C(=O)N[C@@H]1C(=O)N2C(C(=O)[O-])=C(C[n+]3ccccc3)CS[C@H]12)c1csc(N)n1)C(=O)O [CEFTAZIDIME] | 23 |  |  |  |  |  |  |  |  | half-life [1]: 49 min; half-life [3]: 108 min
2 | CCCS(=O)(=O)C1=C(C(=O)O)N2C(=O)[C@@H](NC(=O)/C(=N/OCCCl)c3csc(N)n3)CN2C1 | 15 | 0.5 (≈ 0.96 µM) | 0.125 (≈ 0.24 µM) | 0.125 (≈ 0.24 µM) | 0.03 (≈ 0.0576 µM) | > 128 | 16 (≈ 30.7 µM) | 8 (≈ 15.4 µM) | 0.06 (≈ 0.115 µM) | Cmax [4]: 74.3 µg/mL; dose excreted [5]: 44.2%; half-life [8]: 14.7 min
3 | CO/N=C(\C(=O)NC1CN2CC(S(C)(=O)=O)=C(C(=O)O)N2C1=O)c1csc(N)n1 (stereo unspecified) | 25 | 0.25 (≈ 0.562 µM) | 0.06 (≈ 0.135 µM) | 0.5 (≈ 1.12 µM) | 0.125 (≈ 0.281 µM) | > 128 | 64 (≈ 144 µM) | 32 (≈ 72 µM) | 0.25 (≈ 0.562 µM) | Cmax [9]: 53.8 µg/mL; Cmax [4]: 120 µg/mL; half-life [10]: 10.6 min; dose excreted [11]: < 2%; dose excreted [12]: 80.4%; ED50 (Escherichia coli [13]): 7.93 mg/kg; ED50 (Escherichia coli [14]): < 0.625 mg/kg; MIC (Escherichia coli [15]): 0.06 µg/mL (≈ 0.135 µM); MIC (Escherichia coli [16]): 0.06 µg/mL (≈ 0.135 µM); ED50 (Streptococcus pyogenes [17]): 13.5 mg/kg; ED50 (Streptococcus pyogenes [18]): 1.8 mg/kg; MIC (Streptococcus pyogenes [19]): 0.03 µg/mL (≈ 0.0675 µM); MIC (Streptococcus pyogenes [20]): 0.03 µg/mL (≈ 0.0675 µM); fraction unbound [21]: 0.78; half-life [8]: 24.7 min
4 | CO/N=C(\C(=O)N[C@H]1CN2CC(C#N)=C(C(=O)O)N2C1=O)c1csc(N)n1 | 18 | 1 (≈ 2.56 µM) | 0.25 (≈ 0.639 µM) | 0.5 (≈ 1.28 µM) | 0.25 (≈ 0.639 µM) | > 128 | 64 (≈ 164 µM) | 64 (≈ 164 µM) | 0.25 (≈ 0.639 µM) | Cmax [9]: 71 µg/mL; Cmax [4]: 120 µg/mL; half-life [10]: 12.2 min; fraction unbound [22]: 0.585; dose excreted [23]: < 2%; dose excreted [5]: 87.8%; ED50 (Escherichia coli [13]): 7.87 mg/kg; ED50 (Escherichia coli [14]): 0.67 mg/kg; MIC (Escherichia coli [15]): 0.25 µg/mL (≈ 0.639 µM); MIC (Escherichia coli [16]): 0.25 µg/mL (≈ 0.639 µM); ED50 (Streptococcus pyogenes [17]): 6.68 mg/kg; ED50 (Streptococcus pyogenes [18]): 0.625 mg/kg; MIC (Streptococcus pyogenes [19]): 0.25 µg/mL (≈ 0.639 µM); MIC (Streptococcus pyogenes [20]): 0.25 µg/mL (≈ 0.639 µM); half-life [8]: 17.9 min
5 | C=CCCO/N=C(/C(=O)N[C@H]1CN2CC(S(C)(=O)=O)=C(C(=O)O)N2C1=O)c1csc(N)n1 | 11 | 0.25 (≈ 0.516 µM) | 0.06 (≈ 0.124 µM) | 0.125 (≈ 0.258 µM) | 0.015 (≈ 0.031 µM) | 128 (≈ 264 µM) | 8 (≈ 16.5 µM) | 4 (≈ 8.26 µM) | 0.06 (≈ 0.124 µM) | Cmax [4]: 70.3 µg/mL; half-life [1]: 36 min; dose excreted [5]: 53.1%; half-life [8]: 11.3 min
6 | CO/N=C(\C(=O)N[C@@H]1C(=O)N2C(C(=O)O)=CCS[C@H]12)c1csc(N)n1 [CEFTIZOXIME] | 15 |  |  |  |  |  |  |  |  | half-life [1]: 44 min; half-life [3]: 96 min
7 | N#CC1=C(C(=O)O)N2C(=O)[C@@H](NC(=O)/C(=N/OCc3ccccc3)c3csc(N)n3)CN2C1 |  | 8 (≈ 17.1 µM) | 8 (≈ 17.1 µM) | 0.25 (≈ 0.535 µM) | 0.125 (≈ 0.267 µM) | > 128 | 8 (≈ 17.1 µM) | 8 (≈ 17.1 µM) | 0.06 (≈ 0.128 µM) | 
8 | CCS(=O)(=O)C1=C(C(=O)O)N2C(=O)[C@@H](NC(=O)/C(=N/OCCBr)c3csc(N)n3)CN2C1 |  | 0.25 (≈ 0.453 µM) | 0.06 (≈ 0.109 µM) | 0.25 (≈ 0.453 µM) | 0.015 (≈ 0.0272 µM) | > 128 | 8 (≈ 14.5 µM) | 8 (≈ 14.5 µM) | 0.125 (≈ 0.227 µM) | 
9 | CS(=O)(=O)C1=C(C(=O)O)N2C(=O)[C@@H](NC(=O)/C(=N/OCC(=O)O)c3csc(N)n3)CN2C1 |  | 0.25 (≈ 0.512 µM) | 0.06 (≈ 0.123 µM) | 1 (≈ 2.05 µM) | 0.125 (≈ 0.256 µM) | 128 (≈ 262 µM) | > 128 | > 128 | 2 (≈ 4.09 µM) | 
10 | CCCCO/N=C(/C(=O)N[C@H]1CN2CC(C#N)=C(C(=O)O)N2C1=O)c1csc(N)n1 |  | 2 (≈ 4.61 µM) | 1 (≈ 2.31 µM) | 0.125 (≈ 0.288 µM) | 0.06 (≈ 0.138 µM) | > 128 | 16 (≈ 36.9 µM) | 16 (≈ 36.9 µM) | 0.125 (≈ 0.288 µM) | 
11 | N#CC1=C(C(=O)O)N2C(=O)[C@@H](NC(=O)Cc3ccccc3)CN2C1 |  | 128 (≈ 392 µM) | 32 (≈ 98.1 µM) | 32 (≈ 98.1 µM) | 32 (≈ 98.1 µM) | > 128 | 32 (≈ 98.1 µM) | 16 (≈ 49 µM) | 8 (≈ 24.5 µM) | 
12 | CCS(=O)(=O)C1=C(C(=O)O)N2C(=O)[C@@H](NC(=O)/C(=N/OCSC)c3csc(N)n3)CN2C1 |  | 0.5 (≈ 0.991 µM) | 0.25 (≈ 0.495 µM) | 0.5 (≈ 0.991 µM) | 0.06 (≈ 0.119 µM) | > 128 | 64 (≈ 127 µM) | 16 (≈ 31.7 µM) | 0.125 (≈ 0.248 µM) | 
13 | CCCO/N=C(/C(=O)N[C@H]1CN2CC(S(C)(=O)=O)=C(C(=O)O)N2C1=O)c1csc(N)n1 |  | 0.25 (≈ 0.529 µM) | 0.125 (≈ 0.265 µM) | 0.125 (≈ 0.265 µM) | 0.015 (≈ 0.0317 µM) | 128 (≈ 271 µM) | 16 (≈ 33.9 µM) | 8 (≈ 16.9 µM) | 0.125 (≈ 0.265 µM) | 
14 | Nc1nc(/C(=N\OCCCl)C(=O)N[C@H]2CN3CC(S(=O)(=O)Cc4ccccc4)=C(C(=O)O)N3C2=O)cs1 |  | 4 (≈ 7.03 µM) | 2 (≈ 3.51 µM) | 0.5 (≈ 0.879 µM) | 0.03 (≈ 0.0527 µM) | > 128 | 16 (≈ 28.1 µM) | 8 (≈ 14.1 µM) | 0.06 (≈ 0.105 µM) | 
15 | Cn1nnnc1SCC1=C(C(=O)O)N2C(=O)[C@@H](NC(=O)[C@H](O)c3ccccc3)[C@H]2SC1 [CEFAMANDOLE] |  |  |  |  |  |  |  |  |  | half-life [3]: 48 min; T1/2 (Monkey): 34 min; T1/2 (Rattus norvegicus): 15 min
